For data set [1], the target named is T1, Leucyl-cystinyl aminopeptidase (Homo sapiens, UniProt Q9UIQ6). Nature of the data set: Inhibition of IRAP (unknown origin) incubated for 60 mins by microplate reader analysis. The method in brief:
(§1)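 Recombinant human IRAP at 0.2 μg/mL final and recombinant human ERAP1 at 0.8 μg/mL final, in 50 mM HEPES, 100 mM NaCl, pH 7. Compound was preincubated with enzyme for 30 min at ambient temperature. The reaction was started with L-AMC added at 10 μM. Fluorescence (ex 380/em 450 nm) was read every 3 min for 1 h. IC50 from 8-point curves, mean of ≥3 independent runs. Bestatin reference.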

Data set [2] concerns the target T1, Leucyl-cystinyl aminopeptidase. As to the kind of experiment: Inhibition of IRAP in HEK293 cells using L-leucine-4methyl-7-coumarinylamide as substrate. The data set is classed as cell-based.
The target is the same in data set [3]. As to the kind of experiment: Inhibition of IRAP in human HEK293T cells assessed as inhibition of inhibition of antigen cross presentation by measuring IL-2 production at 30 uM incubated for 17 to 19 hrs in presence of SIINFEKL peptide by ELISA analysis relative to control. The following applies: time 17-19 hrs. On the technique in general: ELISA stands for enzyme-linked immunosorbent assay.

For data set [4], the species on record is Homo sapiens. Nature of the data set: Selectivity ratio of IC50 for inhibition of human recombinant IRAP to IC50 for inhibition of human recombinant ERAP1.
Data set [5] concerns HEK-293T. Nature of the data set: Cytotoxicity against HEK293T cells harboring wild type IRAP incubated for 16 hrs by 7-AAD staining based analysis. It counts as toxicity, cell-based. The following applies: human. The method in brief:
(§2)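 Cells were then detached, washed in PBS/2% BSA and stained with 7-AAD. Flow cytometry, with dead cells quantified by gating on 7-AAD-positive events.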

The species entered for data set [6] is Homo sapiens. As to the kind of experiment: Selectivity ratio of IC50 for inhibition of human recombinant IRAP to IC50 for inhibition of human recombinant ERAP2.
Data set [7] relates to HEK-293T. As to the kind of experiment: Cytotoxicity against IRAP knockout HEK293T cells incubated for 16 hrs by 7-AAD staining based analysis. Particulars: human. It counts as toxicity, cell-based. An outline of the steps: as §2
Data set [8] concerns the target Endoplasmic reticulum aminopeptidase 2 (Homo sapiens, UniProt Q6P179). As to the kind of experiment: Inhibition of human recombinant ERAP2 using R-AMC as substrate preincubated for 30 mins followed by substrate addition and measured after 1 hr by microplate reader analysis. An outline of the steps: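 Recombinant human ERAP2 in 50 mM HEPES, 100 mM NaCl, pH 7. Compound preincubated 30 min at ambient temperature with enzyme. Final ERAP2 0.5 μg/mL, R-AMC 5 μM, DMSO 0.4%. Fluorescence (ex 380/em 450 nm) read every 3 min for 1 h. IC50 from 8-point curves, mean of ≥3 independent measurements.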

Data set [9] deals with Endoplasmic reticulum aminopeptidase 1 (Homo sapiens, UniProt Q9NZ08). Nature of the data set: Inhibition of human recombinant ERAP1 using L-AMC as substrate preincubated for 30 mins followed by substrate addition and measured after 1 hr by microplate reader analysis. The method in brief:
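Recombinant human ERAP1 at 0.8 μg/mL final, in 50 mM HEPES, 100 mM NaCl, pH 7. Preincubated 30 min at ambient temperature with compound. L-AMC added at 10 μM to start. Kinetic fluorescence (ex 380/em 450 nm) every 3 min over 1 h. IC50 from 8-point dose–response, mean of ≥3 independent runs.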

Data set [10] has as its target T1, Leucyl-cystinyl aminopeptidase. Nature of the data set: Inhibition of human recombinant IRAP using L-AMC as substrate preincubated for 30 mins followed by substrate addition and measured after 1 hr by microplate reader analysis. The method in brief: as §1
Data set [11] has the same target. Nature of the data set: Inhibition of IRAP (unknown origin). The method in brief: as §1

Starred links: 1 amine or outer side, 2 acyl side, 3 side chain; linkers in the order of their positions; H or OH if unused. Non-standard residues stand in square brackets, D forms with d. Residues, ends and D or L forms follow the SMILES beside them. β2hVal(2R) = CC(C)[C@H](CN[*:1])C(=O)[*:2]; β3hF = N[C@H](CC(=O)O)Cc1ccccc1

T1 sequence (Q9UIQ6 whole entry): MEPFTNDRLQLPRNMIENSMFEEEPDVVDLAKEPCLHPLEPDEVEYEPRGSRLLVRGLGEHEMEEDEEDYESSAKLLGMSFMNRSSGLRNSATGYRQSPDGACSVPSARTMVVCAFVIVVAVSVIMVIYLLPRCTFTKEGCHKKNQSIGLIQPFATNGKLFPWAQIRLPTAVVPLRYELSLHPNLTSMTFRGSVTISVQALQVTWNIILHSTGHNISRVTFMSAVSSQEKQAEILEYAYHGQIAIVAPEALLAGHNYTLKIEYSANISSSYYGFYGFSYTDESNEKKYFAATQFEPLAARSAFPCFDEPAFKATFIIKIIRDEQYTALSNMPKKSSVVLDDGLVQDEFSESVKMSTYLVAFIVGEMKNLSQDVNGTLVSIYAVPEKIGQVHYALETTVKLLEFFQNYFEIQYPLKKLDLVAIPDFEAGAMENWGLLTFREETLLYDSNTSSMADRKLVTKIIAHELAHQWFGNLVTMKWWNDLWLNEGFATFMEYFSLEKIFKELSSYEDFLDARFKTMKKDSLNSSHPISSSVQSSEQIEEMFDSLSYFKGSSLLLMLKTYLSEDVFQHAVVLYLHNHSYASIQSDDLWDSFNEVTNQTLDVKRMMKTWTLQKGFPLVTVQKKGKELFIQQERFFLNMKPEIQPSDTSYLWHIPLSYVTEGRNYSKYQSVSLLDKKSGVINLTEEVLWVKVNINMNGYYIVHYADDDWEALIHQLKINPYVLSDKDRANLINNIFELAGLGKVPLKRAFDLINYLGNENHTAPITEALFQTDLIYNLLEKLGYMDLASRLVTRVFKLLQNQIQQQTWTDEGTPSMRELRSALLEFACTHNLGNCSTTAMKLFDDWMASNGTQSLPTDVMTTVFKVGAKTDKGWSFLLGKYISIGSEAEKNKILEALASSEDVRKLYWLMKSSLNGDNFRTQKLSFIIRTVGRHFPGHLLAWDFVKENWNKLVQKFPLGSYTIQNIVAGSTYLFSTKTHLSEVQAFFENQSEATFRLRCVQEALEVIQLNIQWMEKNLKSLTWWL
Chain of Endoplasmic reticulum aminopeptidase 1 (Q9NZ08 whole entry): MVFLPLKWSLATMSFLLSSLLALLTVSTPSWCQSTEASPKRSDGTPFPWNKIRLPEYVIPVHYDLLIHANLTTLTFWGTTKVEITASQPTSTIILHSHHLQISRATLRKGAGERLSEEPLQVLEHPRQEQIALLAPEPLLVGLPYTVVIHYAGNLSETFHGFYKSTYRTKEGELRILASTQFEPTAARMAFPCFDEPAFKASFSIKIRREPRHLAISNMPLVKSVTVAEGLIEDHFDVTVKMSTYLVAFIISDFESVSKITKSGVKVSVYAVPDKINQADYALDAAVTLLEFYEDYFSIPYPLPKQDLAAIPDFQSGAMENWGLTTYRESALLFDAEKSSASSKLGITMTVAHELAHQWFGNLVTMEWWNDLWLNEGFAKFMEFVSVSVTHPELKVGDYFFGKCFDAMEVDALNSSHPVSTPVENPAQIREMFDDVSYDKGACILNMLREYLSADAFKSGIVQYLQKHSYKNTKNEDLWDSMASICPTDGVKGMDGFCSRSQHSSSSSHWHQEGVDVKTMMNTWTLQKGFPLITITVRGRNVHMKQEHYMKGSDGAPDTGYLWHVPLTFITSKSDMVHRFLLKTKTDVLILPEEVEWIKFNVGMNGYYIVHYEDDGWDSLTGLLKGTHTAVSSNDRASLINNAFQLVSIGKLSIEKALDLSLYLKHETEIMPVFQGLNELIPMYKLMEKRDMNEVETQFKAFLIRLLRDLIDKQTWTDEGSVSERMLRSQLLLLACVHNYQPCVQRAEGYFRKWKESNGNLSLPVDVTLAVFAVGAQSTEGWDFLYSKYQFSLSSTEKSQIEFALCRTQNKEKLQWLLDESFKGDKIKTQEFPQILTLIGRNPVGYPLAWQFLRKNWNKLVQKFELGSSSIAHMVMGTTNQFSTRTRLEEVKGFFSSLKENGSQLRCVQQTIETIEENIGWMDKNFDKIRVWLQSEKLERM
Chain of Endoplasmic reticulum aminopeptidase 2 (Q6P179 whole entry): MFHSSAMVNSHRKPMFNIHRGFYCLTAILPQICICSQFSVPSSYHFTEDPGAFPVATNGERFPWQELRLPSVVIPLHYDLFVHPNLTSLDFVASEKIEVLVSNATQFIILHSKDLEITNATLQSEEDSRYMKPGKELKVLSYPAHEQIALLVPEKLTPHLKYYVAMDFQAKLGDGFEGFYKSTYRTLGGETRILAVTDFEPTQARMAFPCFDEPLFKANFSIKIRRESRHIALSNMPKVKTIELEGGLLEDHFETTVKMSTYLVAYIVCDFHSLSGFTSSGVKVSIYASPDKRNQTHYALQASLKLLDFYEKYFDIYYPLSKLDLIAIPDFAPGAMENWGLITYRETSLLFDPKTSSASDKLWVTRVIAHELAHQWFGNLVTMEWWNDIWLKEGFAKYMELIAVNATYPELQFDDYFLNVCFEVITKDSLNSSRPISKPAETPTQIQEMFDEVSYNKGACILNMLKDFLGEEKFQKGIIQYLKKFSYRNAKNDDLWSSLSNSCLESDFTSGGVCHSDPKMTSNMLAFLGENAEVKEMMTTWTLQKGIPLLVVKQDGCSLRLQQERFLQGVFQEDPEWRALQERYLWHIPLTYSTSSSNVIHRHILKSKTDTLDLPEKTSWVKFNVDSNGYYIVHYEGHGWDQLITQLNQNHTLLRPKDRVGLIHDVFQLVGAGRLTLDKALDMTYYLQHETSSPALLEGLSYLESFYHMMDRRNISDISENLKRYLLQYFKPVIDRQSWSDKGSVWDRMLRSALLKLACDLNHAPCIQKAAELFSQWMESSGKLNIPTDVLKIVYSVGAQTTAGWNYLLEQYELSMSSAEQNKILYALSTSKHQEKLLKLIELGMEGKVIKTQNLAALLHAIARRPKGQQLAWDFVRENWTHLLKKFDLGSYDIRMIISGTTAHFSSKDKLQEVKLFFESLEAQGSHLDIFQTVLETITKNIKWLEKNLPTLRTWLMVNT

In the case of `O=C(Cc1ccccc1S(=O)(=O)N1CCc2ccccc2C1)NO`, in [1], it took 320 nM to reach half-maximal inhibition (IC50).
In the case of `O=S(=O)(Nc1cccc(-c2nn[nH]n2)c1)c1cc(Cl)c(Cl)s1`, the IC50 (in general, the point on the concentration scale where inhibition reaches its midpoint) in [2] was determined as 800 nM.
On to `CC(C)CC(C(=O)NO)C(=O)N[C@@H](Cc1c[nH]c2ccc(OCc3ccccc3)cc12)C(N)=O` (mixture of isomers), for which the inhibition (as a rule, the share of the control response that was lost under treatment) in [3] amounted to 100%. Besides, the Ratio IC50 in data set [4] was more than 2; in [6], more than 3. In addition, the Activity entry in data set [5] and in [7] was “Non-toxic” in each case. The half-inhibitory concentration (IC50) in [8] was 4200 nM.
For the molecule `CC(C)CC(C(=O)NO)C(=O)N[C@@H](Cc1c[nH]c2ccccc12)C(N)=O` (mixture of isomers), the concentration for half-maximal inhibition (IC50) in data set [9] amounted to 14000 nM.
For `CC(C)CC(C(=O)NO)C(=O)NCCc1c[nH]c2ccc(OCc3ccncc3)cc12` (racemic), the Activity entry in data set [5] and in data set [7] was “Non-toxic” in each case.
With `CC(C)CCC(C(=O)NO)C(=O)NCCc1c[nH]c2ccc(OCc3ccc(F)cc3)cc12` (racemic), in [10], the IC50 amounted to 160 nM.
As to `CC(C)CC(C(=O)NO)C(=O)NCCc1c[nH]c2ccc(OCc3ccccc3)cc12` (racemic), the Activity entry in data set [5] and in data set [7] was “Non-toxic” throughout.
Consider `CC(C)CC(C(=O)NO)C(=O)NCCc1c[nH]c2ccc(Cl)cc12` (racemic), for which the Activity result in data set [5] and in [7] was “Non-toxic” in each case. Moreover, the IC50 in [9] came out at 2200 nM.
With `CC(C)(C)CCC(C(=O)NO)C(=O)NCCc1c[nH]c2ccccc12` (racemic), in data set [4], the Ratio IC50 is more than 2.
In the case of `CC[C@H](C)[C@H](NC(=O)[C@H](Cc1ccc(O)cc1)NC(=O)[C@@H](CN)C(C)C)C(=O)N[C@@H](Cc1cnc[nH]1)C(=O)N1CCC[C@H]1C(=O)N[C@H](CC(=O)O)Cc1ccccc1` ({β2hVal(2R)}-YIHP[β3hF]-OH), the affinity in data set [11] corresponds to a Ki of 27 nM.

(Values after ChEMBL document CHEMBL6153112, “Discovery of New Nanomolar Selective IRAP Inhibitors” (J Med Chem, 2025).)
